Laboratory results taken from ChEMBL document CHEMBL1147349, “Bisamides from Aglaia species: structure analysis and potential to reverse drug resistance with cultured cells” (1993).
≈ marks a conversion by molar mass, not a printed value.

How the values were obtained:
Assay type in all cases: functional
[1] = Cytotoxicity against human LUC1 cells; conditions: read-out: ED50 (the source's name)
In short: (§1)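 Human cancer cell lines were cultured with the test compounds at concentrations up to 20 µg/ml. The read-out was cell survival, expressed as ED50.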

[2] = test system: KB; assay: Cytotoxicity against human KB cells; conditions: read-out: ED50 (the source's name); in short: as §1
[3] = Cytotoxicity against human BCA1 cells; conditions: read-out: ED50 (the source's name); in short: as §1
[4] = Cytotoxicity against human Col1 cells; conditions: read-out: ED50 (the source's name); in short: as §1
[5] = test system: LNCaP; assay: Cytotoxicity against human LNCAP cells; conditions: read-out: ED50 (the source's name); in short: as §1
[6] = test system: A-431; assay: Cytotoxicity against human A431 cells; conditions: read-out: ED50 (the source's name); in short: as §1
[7] = test system: HT-1080; assay: Cytotoxicity against human HT1080 cells; conditions: read-out: ED50 (the source's name); in short: as §1
[8] = Cytotoxicity against vinblastine-resistant human KBV1 cells; conditions: KB-V1, read-out: ED50 (the source's name)
In short: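 KB-V1 cells are routinely maintained in vinblastine (1 µg/ml) to keep the drug-resistant phenotype. For this test they were cultured with the test compounds without vinblastine, at concentrations up to 20 µg/ml. The read-out was cell survival, expressed as ED50.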

[9] = Cytotoxicity against vinblastine-resistant human KBV1 cells by dose-response study in presence of 1 ug/ml vinblastine; conditions: KB-V1, read-out: ED50 (the source's name)
In short: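 The resistant KB-V1 line, normally kept in vinblastine (1 µg/ml), was exposed to the test compounds up to 20 µg/ml. Vinblastine at 1 µg/ml was present in the culture medium during treatment. The read-out was cell survival, expressed as ED50.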

[10] = test system: SK-MEL-2; assay: Cytotoxicity against human SK-MEL-2 cells; conditions: read-out: ED50 (the source's name); in short: as §1
[11] = test system: ZR-75-1; assay: Cytotoxicity against human ZR-75-1 cells; conditions: read-out: ED50 (the source's name); in short: as §1

SMILES | EC50 [1] [µg/mL] | EC50 [2] [µg/mL] | EC50 [3] [µg/mL] | EC50 [4] [µg/mL] | EC50 [5] [µg/mL] | EC50 [6] [µg/mL] | EC50 [7] [µg/mL] | EC50 [8] [µg/mL] | EC50 [9] [µg/mL] | EC50 [10] [µg/mL] | EC50 [11] [µg/mL]
CC[C@H](C)C(=O)N[C@@H]1CCCN1C(=O)/C=C/c1ccccc1 | > 20 | > 20 | > 20 | > 20 | > 20 | > 20 | > 20 | > 20 | 4.2 | > 20 | > 20
CC[C@H](C)C(=O)N[C@H]1CCCN1C(=O)/C=C/c1ccccc1 [ODORINE] | > 20 | > 20 | > 20 | > 20 | > 20 | > 20 | > 20 | > 20 | 6.4 | > 20 | > 20
CC(C)C(=O)N[C@H]1CCCN1C(=O)/C=C/c1ccccc1 [PIRIFERINE] | > 20 | > 20 | > 20 | > 20 | > 20 | > 20 | > 20 | 10 (≈ 34.9 µM) | 8.5 | > 20 | > 20
O=C(/C=C/c1ccccc1)NCCCCNC(=O)c1ccccc1 [PYRAMIDATINE] | > 20 | > 20 | > 20 | > 20 | > 20 | > 20 | > 20 | > 20 | > 20 | > 20 | > 20
CC[C@]1(O)C[C@@H]2CN(CCc3c([nH]c4ccccc34)[C@@](C(=O)OC)(c3cc4c(cc3OC)N(C)[C@H]3[C@@](O)(C(=O)OC)[C@H](OC(C)=O)[C@]5(CC)C=CCN6CC[C@]43[C@@H]65)C2)C1 [VINBLASTINE] | – | 0.002 (≈ 0.00247 µM) | – | – | – | – | – | 2.6 (≈ 3.21 µM) | – | – | –
